Activity calls are given as the source filed them. The calls are words filed in the database; no cut-off is given here.
Key:
[1] = Chromatographic measure of drug lipophilicity; type: physicochemical
[2] = Half life of the drug was determined in the presence of 2-mercaptoethanol; type: ADME; conditions: solution containing 2-mercaptoethanol
[3] = Acid dissociation constant was determined; type: ADME
Method in brief: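 Acridine pKa measured spectrophotometrically in 20% aqueous DMF. Values in parentheses were not measured directly: they were obtained by subtracting 0.25 pKa unit from values determined for the corresponding de-1'-NHSO2CH3 derivatives.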

L1210 = experiment: Reduce in the cell count when drug added to the murine L1210 leukemia cell cultures for 70 h; type: functional; conditions: Mus musculus, L1210, 70 h; read-out: ID50 (the source's name)
P388 [4] = experiment: Percent increase in the life span of treated mice over a group of control mice injected with p388 tumor alone when administered intraperitoneally (>500) as a solution in 0.1 mL of 30%,v/v, ethanol/water; Inactive; type: functional; conditions: Mus musculus
Nucleic Acid = experiment: Binding constant to poly (dA-dT) was determined in calf thymus DNA by a fluorometric method; type: functional
P388 [5] = experiment: Percent increase in the life span of treated mice over a group of control mice injected with p388 tumor alone when administered intraperitoneally (9) as a solution in 0.1 mL of 30%,v/v, ethanol/water; type: functional, Mus musculus
P388 [6] = experiment: Optimal dose administered intraperitoneally in; type: functional, Mus musculus

Row | Rm [1] | half-life [2] [min] | pKa [3] | IC50 (L1210) [nM] | Structure (SMILES) | ILS (P388 [4]) | K (Nucleic Acid) [M⁻¹] | ILS (P388 [5]) [%] | OD (P388 [6]) [mg/kg/day]
1 | 0.36 | > 70 | 7.63 | 4900 | COc1cc(NS(C)(=O)=O)cc(OC)c1Nc1c2ccccc2nc2ccccc12 | inactive |  |  | 
2 | 0.41 | > 70 | 7.6 | > 10000 | Cc1cc(NS(C)(=O)=O)cc(C)c1Nc1c2ccccc2nc2ccccc12 | inactive |  |  | 
3 | 0.15 | 54 |  | 100 | Cc1cc(NS(C)(=O)=O)ccc1Nc1c2ccccc2nc2ccccc12 |  | 380000 |  | 

Row | Structure (SMILES) | Rm [1] | half-life [2] [min] | pKa [3] | IC50 (L1210) [nM] | ILS (P388 [4]) | K (Nucleic Acid) [M⁻¹] | ILS (P388 [5]) [%] | OD (P388 [6]) [mg/kg/day]
4 | COc1cc(NS(C)(=O)=O)ccc1Nc1c2ccccc2nc2ccccc12 [AMSACRINE] | 0.18 | 1.8 |  |  |  | 290000 | 111 | 
5 | CS(=O)(=O)Nc1ccc(Nc2c3ccccc3nc3ccccc23)cc1 | 0 | 0.92 |  | 35 |  |  |  | 66
